Here are results for five compounds from article PMC7770080 (Biochemical pharmacology, 2020).

Series [1] deals with C. difficile strain 630 spores. Kind of series: Prevention of murine CDI after C. difficile spore challenge. It counts as in vivo, mice. Conditions: 50 mg/kg oral gavage, three doses; for CDI signs in spore-challenged mice: 10^8 CFU spores; for Time to clinical endpoint: clinical endpoint > 6 on CDI severity scale.
The nature of series [2]: Fecal excretion of CamSA and mSA after oral CamSA in cpx and non-cpx mice. It counts as in vivo.
The test system of series [3] is murine GI microbiota (feces). Description: Metabolism of CamSA by fecal microbiota. The format is in vitro ADME, mice.
Series [4] in a line: Interaction with cholestyramine resin in vitro and recovery from the resin. The conditions noted are these: for Binding to cholestyramine resin in vitro: 20 mg/ml cholestyramine, overnight, 37°C. It counts as physicochemical.
The conditions of series [5]: 24 hours, both conditions; cited from earlier work.
Series [6] can be described thus: CamSA and mSA in liver, blood, kidney and chyme after oral CamSA. It counts as in vivo, mice. The conditions noted are these: for Highest concentration found in the liver: 50 mg/kg oral CamSA, calculated; for Total administered CamSA recovered from feces, organs and chyme: semi-quantitative; for Amount recovered from chyme as fraction of total dosed CamSA: all five time points together.

For series [7], the system named is C. difficile spores. Conditions: in vitro and in vivo; cited from earlier work.
Series [8] can be described thus: Effect of cholestyramine feed on CamSA in liver of cpx mice. The conditions noted are these: 22 hours post-CamSA. The format is in vivo. The essentials: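 Cefoperazone-treated mice, individually housed, were fed chow with 4% w/w (n=3) or 0% w/w (n=4) cholestyramine from 24 h before test compound dosing until the end. At 22 h post-dose, livers with attached gallbladders were harvested, stored at −20 °C, then homogenised. Acetonitrile was added to precipitate protein, and samples were centrifuged and filtered (0.2 μm). Analysis was by RP-HPLC-MS on a PSDVB column with isocratic 40% ACN, 5 mM ammonium acetate, 0.1% formic acid.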

In another series the target is CYP3A4 (Homo sapiens, UniProt P08684). Kind of series: Vivid CYP3A4 Green screening assay with P450 BACULOSOMES
Series [9] has as its system C. difficile. Conditions: cited from earlier work.
In a further series the test system is Lactobacillus gasseri. The conditions noted are these: 24 hours, pure culture; cited from earlier work.
The test system of another series is Bifidobacterium longum. Conditions: 24 hours, pure culture; cited from earlier work.
The test system of series [10] is C. difficile. Conditions: cited from earlier work. The source holds these as a separate data set.
Another series has as its system Caco-2 monolayers. The conditions noted are these: cited from earlier work.
Series [11] has as its system C. difficile spores. Description: In vitro C. difficile spore germination assay. The format is cell-based, Clostridioides difficile.

Like-named read-outs stand apart in the source and are kept apart here.

Sequence of CYP3A4 (P08684 whole entry): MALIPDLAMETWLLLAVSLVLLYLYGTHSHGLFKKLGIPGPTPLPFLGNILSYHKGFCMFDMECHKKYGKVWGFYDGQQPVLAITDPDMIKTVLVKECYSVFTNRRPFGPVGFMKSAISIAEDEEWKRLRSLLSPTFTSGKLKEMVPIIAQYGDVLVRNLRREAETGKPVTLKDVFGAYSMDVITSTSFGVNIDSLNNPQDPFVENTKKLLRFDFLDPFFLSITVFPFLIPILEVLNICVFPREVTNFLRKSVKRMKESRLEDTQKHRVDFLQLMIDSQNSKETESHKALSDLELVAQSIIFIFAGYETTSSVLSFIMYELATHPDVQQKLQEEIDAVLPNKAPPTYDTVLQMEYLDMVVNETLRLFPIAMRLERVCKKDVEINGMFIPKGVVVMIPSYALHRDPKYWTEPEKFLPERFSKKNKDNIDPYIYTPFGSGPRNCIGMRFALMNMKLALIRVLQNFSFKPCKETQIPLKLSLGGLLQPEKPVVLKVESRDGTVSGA

For `C[C@H](CCC(=O)Nc1cccc(S(=O)(=O)O)c1)[C@H]1CC[C@H]2[C@@H]3CC[C@@H]4C[C@H](O)CC[C@]4(C)[C@H]3C[C@H](O)[C@]12C` [7-deoxy-CamSA], in series [1], the “CDI signs in spore-challenged mice” value is on record as “only moderate CDI signs”.
Take `C[C@H](CCC(=O)Nc1cccc(S(=O)(=O)O)c1)[C@H]1CC[C@H]2[C@@H]3[C@H](O)C[C@@H]4C[C@H](O)CC[C@]4(C)[C@H]3CC[C@]12C` [12-deoxy-CamSA]: in series [1], the CDI severity score is given as > 6 and the “Time to clinical endpoint” value is 48 hours post-challenge.
Regarding `C[C@H](CCC(=O)Nc1cccc(S(=O)(=O)O)c1)[C@H]1CC[C@H]2[C@@H]3[C@H](O)C[C@@H]4C[C@H](O)CC[C@]4(C)[C@H]3C[C@H](O)[C@]12C` [CamSA], the “Retention of intact compound in the animal” value in series [2] (antibiotic-treated mouse) is given as 7 days post-administration. Besides, in series [2] (cpx mice), the “Start of CamSA excretion in feces” value is “around 6 hours post-administration” and the “Time of second fecal excretion maximum” value was 32 hours post-administration. For the same compound, the “Fraction of total dosed CamSA recovered from feces” value in series [2] (cpx mice, 50 mg/kg oral, over a week) is given as “approximately 30%”. For the same compound, in series [2] (non-cpx mice), the Detection in feces entry was “low levels of intact CamSA” and the “Maximum amount recovered from feces at a single time point relative to cpx mice” value was “four-fold lower”. Further, the “Fraction of total dosed drug recovered from feces, mSA plus CamSA” value in [2] (non-cpx mice, 50 mg/kg oral, over a week) is listed as “approximately 15%”. Moreover, in series [3] (GI microbiota of mice not treated with antibiotics), the “Hydrolysis of CamSA to cholate and mSA” value is recorded as “slowly hydrolyzed”. Also, the “Degradation of CamSA by recovered microbiota” value in series [3] (feces collected one week after last antibiotic dose, data not shown) is recorded as “degraded CamSA at a similar rate as feces from animals that had never received antibiotics”. Also, the “Binding to cholestyramine resin in vitro” value in [4] is “nearly complete sequestration”. Further, the “Recovery from cholestyramine resin” value in series [4] (0.5 N aqueous HCl, absence of feces) is “less than 1%”. The “Recovery from cholestyramine resin” value in series [4] (0.5 N ethanolic HCl, absence of feces) is reported as “up to 75%”. Besides, in [4] (0.5 N ethanolic HCl, presence of fecal matter), the “Recovery from cholestyramine resin” value is “less than 10%”. The “Degradation in artificial gastric or intestinal juices” value in [5] was “no CamSA degradation was observed”. The “Highest concentration found in the liver” value in [6] is “approximately 140 μM”. For the same compound, the “Total administered CamSA recovered from feces, organs and chyme” value in [6] (cpx animals) was “approximately 40%”. Besides, in series [6] (cpx mice), the Detection in kidney result was “negligible amounts”, the “Total amount recovered from liver relative to feces (less)” value is on record as “approximately 10 fold” and the “Amount recovered from chyme as fraction of total dosed CamSA” value is reported as 10%. The Detection in blood result in series [6] (cpx mice, any time point) was “unable to detect”. Besides, the “Time of peak hepatic concentration” value in [6] (cpx mice, one animal per time point) was 22 h. In [6] (mouse, in vivo), the “CamSA and mSA recovered from chyme relative to blood (higher)” value is 300 fold; the “CamSA and mSA recovered from chyme relative to other organs (higher)” value is “at least 10 fold”. The “Total administered CamSA recovered from feces, organs and chyme” value in series [6] (non-cpx animals) is recorded as ~25%. Also, in [6] (non-cpx mice), the Detection in blood entry is given as “not detected”; the “Total combined CamSA and mSA recovered from liver relative to feces (less)” value was “approximately 10 fold”. In the series on C. difficile spores [7], the “Effect on taurocholate-mediated C. difficile spore germination” value is given as “potent inhibitor”. Moreover, the Detection in liver result in [8] (0% cholestyramine feed) was “detected CamSA from liver samples from three of the four mice”. In addition, in series [8] (4% cholestyramine feed), the Detection in liver result was “unable to detect”. Besides, in [1], the “CDI signs in spore-challenged mice” value is “little to no signs of CDI”. For the same compound, at CYP3A4 (read-out: IC50 on CYP3A4 activity, assuming inhibition of CYP3A4, triplicate), the IC50 (commonly the point on the concentration scale where inhibition reaches its midpoint) was 0.62 ± 0.11 mM. Also, the Acute toxicity entry with C. difficile [9] (CamSA-treated mice) is “did not indicate any signs of acute toxicity or damage to GI tissue”. In the series on C. difficile [9] (single 50 mg/kg dose), the “Prevention of CDI symptoms” value is given as “completely prevent CDI symptoms”. The CamSA hydrolyzed entry in the series with Lactobacillus gasseri is given as “approximately 80%”. In addition, the CamSA hydrolyzed result in the series with Bifidobacterium longum is given as “approximately 80%”. In the series with C. difficile [10] (CamSA alone), the “Effect on mean time of death of infected animals” value is reported as “double the mean time of death” and the “Prevention of CDI onset” value was “unable to prevent the onset of CDI”. In addition, the “Hamsters protected, no CDI symptoms a month post-challenge” value with C. difficile [10] (CamSA with sub-clinical doses of vancomycin) is listed as 70%. Further, in the series on Caco-2 monolayers, the Intestinal permeability result is “limited intestinal permeability”.
On to `C[C@H](CCC(=O)[O-])[C@H]1CC[C@H]2[C@@H]3[C@H](O)C[C@@H]4C[C@H](O)CC[C@]4(C)[C@H]3C[C@H](O)[C@]12C.[Na+]` [cholate, Sodium cholate, reference compound], for which the “Time to clinical endpoint” value in series [1] was ≤ 48 hours post-challenge. Moreover, the “Effect on C. difficile spore germination in vitro” value in the series on C. difficile spores [11] is “could stimulate spore germination”.
As to `Nc1cccc(S(=O)(=O)O)c1` [mSA, metanilic acid], the Detection in feces entry in series [2] (cpx mice, any time point) is “not observed”. In addition, in series [2] (non-cpx mice), the “Amount recovered from feces relative to CamSA from the same animals (higher)” value is “approximately 40 fold”. For the same compound, the “Time of first large peak in feces” value in series [2] (non-cpx mice, after CamSA administration) is ≤ 12 h. Besides, the “Binding to cholestyramine resin in vitro” value in series [4] is reported as “bound completely”. Further, the “Reversibility of binding to cholestyramine” value in series [4] (stripping under strong acidic conditions) is “irreversible”. Moreover, the “Highest concentration found in the liver” value in [6] is recorded as “approximately 20 μM”. Further, the Detection in kidney result in series [6] (cpx mice) is recorded as “detected”. In addition, the Detection in blood result in [6] (cpx mice, any time point) is on record as “unable to detect”. Besides, in [6] (non-cpx mice), the “Amount recovered from chyme relative to amount recovered from feces” value was “about 85%”, the Detection in blood result was “only detected in blood at the 22-hour time point” and the Detection in kidney entry is given as “only detected in kidney at the 12-hour time point”. The “Amount recovered from chyme as fraction of total dosed CamSA” value in series [6] (non-cpx mice, detected as mSA) is listed as 13%. Moreover, the “Time to clinical endpoint” value in series [1] is reported as ≤ 48 hours post-challenge. It took 17.5 ± 1.1 mM to reach half-maximal inhibition against CYP3A4 (IC50). Moreover, in the series on C. difficile spores [11], the “Effect on C. difficile spore germination in vitro” value is recorded as “neither induced nor inhibited”.
